For assay [1], the system named is Aeromonas hydrophila. Briefly: Activity of Aeromonas hydrophila metallo-betalactamase CphA N233A mutant expressed in Escherichia coli BL21(DE3) by spectrophotometric analysis in presence of < 0.4 uM zinc ions. The method, boiled down:
(§1)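 Steady-state kinetics (kcat, Km, kcat/Km) at 30°C in 15 mM cacodylate pH 6.5, no added Zn2+ (free [Zn2+] < 0.4 µM), enzyme as the mono-zinc form (one Zn per molecule). Substrates imipenem, nitrocefin and CENTA. N233A mutant from E. coli BL21 (DE3) pLysS Star, purified to homogeneity, mass checked by ESI-MS. Standard errors below 10%.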

For assay [2], the system named is Aeromonas hydrophila. Briefly: Ratio of Kcat to Km for Aeromonas hydrophila metallo-betalactamase CphA N233A mutant expressed in Escherichia coli BL21(DE3) by spectrophotometric analysis in presence of < 0.4 uM zinc ions. The method, boiled down: as §1

SMILES strings stand for the structures. Some results are limits rather than exact numbers.

These results are taken from ChEMBL document CHEMBL1649236, “The structure of the dizinc subclass B2 metallo-beta-lactamase CphA reveals that the second inhibitory zinc ion binds in the histidine site” (Antimicrob Agents Chemother, 2009).

As for `C[C@@H](O)[C@H]1C(=O)N2C(C(=O)O)=C(SCCNC=N)C[C@H]12`, in the assay with Aeromonas hydrophila [1], the Km is above 1000 µM and the catalytic constant (kcat) was above 700 s⁻¹. In the assay on Aeromonas hydrophila [2], the kcat/Km came to 700000 M⁻¹ s⁻¹.
Consider `O=C(Cc1cccs1)N[C@@H]1C(=O)N2C(C(=O)O)=C(CSc3ccc([N+](=O)[O-])c(C(=O)O)c3)CS[C@H]12`, for which, in the assay with Aeromonas hydrophila [1], the Michaelis-Menten constant (Km) amounted to 14 µM and the kcat came out at 0.0035 s⁻¹. In the assay on Aeromonas hydrophila [2], the specificity constant (kcat/Km) amounted to 250 M⁻¹ s⁻¹.
The like results for `O=C(Cc1cccs1)N[C@@H]1C(=O)N2C(C(=O)O)=C(/C=C/c3ccc([N+](=O)[O-])cc3[N+](=O)[O-])CS[C@H]12` were, in that order, 55 µM, 0.03 s⁻¹ and 520 M⁻¹ s⁻¹.
